ChEMBL document CHEMBL1138602, “Discovery of sodium 6-[(5-chloro-2-{[(4-chloro-2-fluorophenyl)methyl]oxy}phenyl)methyl]-2-pyridinecarboxylate (GSK269984A) an EP(1) receptor antagonist for the treatment of inflammatory pain” (Bioorg Med Chem Lett, 2009)
Active and inactive are the calls of the source. The calls are words filed in the database; no cut-off is given here.

Experiments:
[1] = target: T1, Prostaglandin E2 receptor EP1 subtype (Homo sapiens, UniProt P34995); experiment: Antagonist activity at human recombinant EP1 receptor expressed in CHO cells assessed as inhibition of PGE2-mediated intracellular calcium mobilization by FLIPR method; assay type: functional, cell-based
T1 sequence (P34995 whole entry): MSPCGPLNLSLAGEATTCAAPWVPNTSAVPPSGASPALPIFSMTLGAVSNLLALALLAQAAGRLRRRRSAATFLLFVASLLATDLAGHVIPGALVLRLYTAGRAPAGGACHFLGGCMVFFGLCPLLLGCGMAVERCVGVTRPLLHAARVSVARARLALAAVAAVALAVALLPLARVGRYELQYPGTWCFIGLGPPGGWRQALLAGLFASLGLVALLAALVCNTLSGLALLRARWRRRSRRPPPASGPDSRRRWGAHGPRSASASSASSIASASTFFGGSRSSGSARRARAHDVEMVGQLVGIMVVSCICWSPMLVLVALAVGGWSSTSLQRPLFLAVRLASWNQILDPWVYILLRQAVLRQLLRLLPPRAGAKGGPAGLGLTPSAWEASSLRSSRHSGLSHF
How it was run: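 CHO cells recombinantly overexpressing human EP1 receptor; antagonism measured as block of PGE2-mediated intracellular Ca2+ mobilization. Values are the mean of at least three experiments with standard deviations.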

[2] = target: Prostaglandin E2 receptor EP4 subtype (Homo sapiens, UniProt P35408); experiment: Inhibition of EP4 receptor
Sequence of Prostaglandin E2 receptor EP4 subtype (P35408 whole entry): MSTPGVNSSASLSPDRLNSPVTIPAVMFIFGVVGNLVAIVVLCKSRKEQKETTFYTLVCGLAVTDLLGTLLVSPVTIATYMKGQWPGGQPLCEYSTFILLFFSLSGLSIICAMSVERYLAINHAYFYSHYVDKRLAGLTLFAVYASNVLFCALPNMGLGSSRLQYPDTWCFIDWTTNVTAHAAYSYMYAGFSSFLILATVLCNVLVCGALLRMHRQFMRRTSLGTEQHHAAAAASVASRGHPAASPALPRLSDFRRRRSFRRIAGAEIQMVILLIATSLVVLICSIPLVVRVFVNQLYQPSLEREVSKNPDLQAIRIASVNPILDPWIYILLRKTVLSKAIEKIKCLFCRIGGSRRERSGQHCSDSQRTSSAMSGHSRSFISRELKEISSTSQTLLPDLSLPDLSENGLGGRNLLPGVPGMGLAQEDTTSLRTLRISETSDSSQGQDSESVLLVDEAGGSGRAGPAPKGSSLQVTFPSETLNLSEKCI

[3] = Ratio of drug level in brain to blood in complete Freund's adjuvant-induced rat inflammatory pain model at 3 mg/kg, po administered after 23 hrs of adjuvant challenge measured after 1 hr; assay type: ADME, organism-based; set-up: dose 3 mg/kg, route oral; conditions: brain and blood
How it was run: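 Rat CFA inflammatory pain model: oral dosing at 1, 3 or 10 mg/kg 23 h after intraplantar adjuvant; blood and brain sampled 1 h post-dose from the same animal; Br:Bl ratio is the mean from three animals.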

[4] = Drug level in mouse brain at 0.5 mg/kg/hr administered by infusion for 12 hrs; assay type: ADME, organism-based; conditions: intravenous, read-out: Drug uptake
How it was run: (§1)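 Steady-state 12 h infusion at 5 mL/kg/h to reach a target dose of 0.5 mg/kg/h; blood and brain concentrations measured. Data are the mean from three animals.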

[5] = Drug level in rat blood at 0.5 mg/kg/hr administered by infusion for 1 hrs; assay type: ADME, organism-based; conditions: intravenous, read-out: Drug uptake
How it was run: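 Rat given a 1 h infusion; blood and brain concentrations measured.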

[6] = target: Prostaglandin F2-alpha receptor (Homo sapiens, UniProt P43088); experiment: Inhibition of FP receptor
Sequence of Prostaglandin F2-alpha receptor (P43088 whole entry, the tested form may be a part): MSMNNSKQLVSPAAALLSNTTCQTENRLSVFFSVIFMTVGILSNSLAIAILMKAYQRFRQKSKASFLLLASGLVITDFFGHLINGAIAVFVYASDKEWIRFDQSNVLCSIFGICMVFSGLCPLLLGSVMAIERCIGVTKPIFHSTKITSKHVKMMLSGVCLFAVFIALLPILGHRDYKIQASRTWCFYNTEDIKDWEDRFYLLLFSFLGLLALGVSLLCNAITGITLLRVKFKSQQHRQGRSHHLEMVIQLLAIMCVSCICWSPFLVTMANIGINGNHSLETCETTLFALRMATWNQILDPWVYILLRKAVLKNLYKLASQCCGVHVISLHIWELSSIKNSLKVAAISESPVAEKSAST

[7] = Ratio of drug level in brain to blood of rat at 0.5 mg/kg/hr administered by infusion for 12 hrs; conditions: brain and blood, intravenous
[8] = Ratio of drug level in brain to blood in complete Freund's adjuvant induced rat inflammatory pain model at 3 mg/kg, po bid for 5 days measured after 1 hr on day 5
[9] = Lipophilicity, log D at pH 7.4; assay type: physicochemical; conditions: buffer
[10] = Ratio of drug level in brain to blood of mouse at 0.5 mg/kg/hr administered by infusion for 12 hrs; conditions: brain and blood, intravenous
[11] = Solubility in FeSSIF after 0.5 hrs; assay type: physicochemical
How it was run: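 Solubility determined in water, FaSSIF and FeSSIF, all read at the 0.5 h time point.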

[12] = Ratio of drug level in brain to blood in complete Freund's adjuvant induced rat inflammatory pain model at 10 mg/kg, po bid for 5 days measured after 1 hr on day 5
[13] = test system: Rattus norvegicus; experiment: Antianalgesic activity against complete Freund's adjuvant-induced rat inflammatory pain in rat assessed as reversal of hypersensitivity at 10 mg/kg, po bid for 5 days measured on day 5 after 1 hr; assay type: functional, organism-based; set-up: dose 10 mg/kg
[14] = Drug level in blood of complete Freund's adjuvant-induced rat inflammatory pain model at 1 mg/kg, po administered after 23 hrs of adjuvant challenge measured after 1 hr; assay type: ADME, organism-based; set-up: dose 1 mg/kg, route oral; conditions: read-out: Drug uptake
How it was run: (§2)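 CFA rat study: oral doses of 1, 3 or 10 mg/kg given 23 h after intraplantar adjuvant, samples 1 h post-dose. Blood values are the mean from seven animals. Brain values are the mean from three animals.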

[15] = Drug level in Landrace pig blood at 0.5 mg/kg/hr administered by infusion for 1 hrs; assay type: ADME, organism-based, Sus scrofa; conditions: intravenous, read-out: Drug uptake
How it was run: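 Landrace pig given a 1 h infusion; blood and brain concentrations measured in a single animal.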

[16] = Drug level in brain of complete Freund's adjuvant-induced rat inflammatory pain model at 3 mg/kg, po administered after 23 hrs of adjuvant challenge measured after 1 hr; assay type: ADME, organism-based; set-up: dose 3 mg/kg, route oral; conditions: read-out: Drug uptake; how it was run: as §2
[17] = test system: Rattus norvegicus; experiment: […] activity against complete Freund's adjuvant induced inflammatory pain in po dosed rat assessed as reversal of hypersensitivity post-adjuvant challenge after 1 hr; assay type: functional
How it was run: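 Rats given adjuvant by intraplantar injection; oral dosing at 1, 3 and 10 mg/kg 23 h later. Hypersensitivity assessed by weight-bearing 1 h post-dose. ED50 derived across doses.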

[18] = target: Cytochrome P450 3A4 (Homo sapiens, UniProt P08684); experiment: Inhibition of human CYP3A4; assay type: ADME
Sequence of Cytochrome P450 3A4 (P08684 whole entry): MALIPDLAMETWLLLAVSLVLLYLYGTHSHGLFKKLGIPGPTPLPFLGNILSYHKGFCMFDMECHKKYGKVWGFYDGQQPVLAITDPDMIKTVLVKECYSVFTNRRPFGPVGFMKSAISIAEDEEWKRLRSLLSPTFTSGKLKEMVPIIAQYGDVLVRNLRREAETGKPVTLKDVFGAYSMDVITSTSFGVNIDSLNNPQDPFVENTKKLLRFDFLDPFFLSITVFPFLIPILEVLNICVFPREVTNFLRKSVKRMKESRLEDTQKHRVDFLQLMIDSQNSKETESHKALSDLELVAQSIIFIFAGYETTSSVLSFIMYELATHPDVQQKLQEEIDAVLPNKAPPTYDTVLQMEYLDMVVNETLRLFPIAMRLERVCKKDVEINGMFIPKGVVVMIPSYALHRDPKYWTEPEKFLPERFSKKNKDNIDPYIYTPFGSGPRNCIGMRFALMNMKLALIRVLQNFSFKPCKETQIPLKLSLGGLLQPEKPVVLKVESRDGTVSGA
How it was run: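 Inhibition of metabolism of fluorometric substrates (Cypex protocol); IC50 values are the mean of three experiments ± standard deviation.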

[19] = target: Prostaglandin G/H synthase 1 (Homo sapiens, UniProt P23219); experiment: Inhibition of COX1
Sequence of Prostaglandin G/H synthase 1 (P23219 whole entry, the tested form may be a part): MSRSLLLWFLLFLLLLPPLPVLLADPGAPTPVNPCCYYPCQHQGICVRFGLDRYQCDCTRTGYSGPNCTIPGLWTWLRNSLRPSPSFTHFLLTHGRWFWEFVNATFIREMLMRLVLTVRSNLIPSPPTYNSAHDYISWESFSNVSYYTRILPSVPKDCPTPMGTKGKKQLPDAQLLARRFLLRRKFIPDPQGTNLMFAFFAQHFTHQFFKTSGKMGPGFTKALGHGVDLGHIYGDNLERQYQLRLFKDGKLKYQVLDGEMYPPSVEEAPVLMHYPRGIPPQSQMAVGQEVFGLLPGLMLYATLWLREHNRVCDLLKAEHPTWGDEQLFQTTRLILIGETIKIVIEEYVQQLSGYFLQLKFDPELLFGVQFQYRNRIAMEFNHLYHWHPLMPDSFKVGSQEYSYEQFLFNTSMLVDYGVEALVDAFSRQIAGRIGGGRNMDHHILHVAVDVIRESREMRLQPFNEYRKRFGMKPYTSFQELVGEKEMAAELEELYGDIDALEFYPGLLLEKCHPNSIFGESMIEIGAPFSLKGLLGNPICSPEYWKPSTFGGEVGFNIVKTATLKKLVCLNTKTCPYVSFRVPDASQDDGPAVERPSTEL

[20] = Drug level in mouse blood at 0.5 mg/kg/hr administered by infusion for 12 hrs; assay type: ADME, organism-based; conditions: intravenous, read-out: Drug uptake; how it was run: as §1
[21] = test system: Hepatocyte; experiment: Intrinsic clearance in rat hepatocytes measured per gram of live; assay type: ADME, cell-based, Liver
How it was run: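 Intrinsic clearance in hepatocytes expressed as mL/min/g liver. Cell densities were 0.15–0.2 × 10^6 cells/mL or 0.54–0.7 × 10^6 cells/mL.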

[22] = Half life in Beagle dog at 1 mg/kg administered by intravenous infusion for 1 hr; assay type: ADME, organism-based, Canis lupus familiaris; set-up: dose 1 mg/kg, route intravenous; conditions: in vivo
How it was run: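 Intravenous administration as a 1 h infusion of a 1 mg/kg dose. Rats were male Sprague-Dawley; dogs were beagle; monkeys were cynomolgus. Blood clearance, Vss and half-life determined.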

[23] = target: T2, Prostaglandin G/H synthase 2 (Homo sapiens, UniProt P35354); experiment: Inhibition of COX2
T2 sequence (P35354 whole entry): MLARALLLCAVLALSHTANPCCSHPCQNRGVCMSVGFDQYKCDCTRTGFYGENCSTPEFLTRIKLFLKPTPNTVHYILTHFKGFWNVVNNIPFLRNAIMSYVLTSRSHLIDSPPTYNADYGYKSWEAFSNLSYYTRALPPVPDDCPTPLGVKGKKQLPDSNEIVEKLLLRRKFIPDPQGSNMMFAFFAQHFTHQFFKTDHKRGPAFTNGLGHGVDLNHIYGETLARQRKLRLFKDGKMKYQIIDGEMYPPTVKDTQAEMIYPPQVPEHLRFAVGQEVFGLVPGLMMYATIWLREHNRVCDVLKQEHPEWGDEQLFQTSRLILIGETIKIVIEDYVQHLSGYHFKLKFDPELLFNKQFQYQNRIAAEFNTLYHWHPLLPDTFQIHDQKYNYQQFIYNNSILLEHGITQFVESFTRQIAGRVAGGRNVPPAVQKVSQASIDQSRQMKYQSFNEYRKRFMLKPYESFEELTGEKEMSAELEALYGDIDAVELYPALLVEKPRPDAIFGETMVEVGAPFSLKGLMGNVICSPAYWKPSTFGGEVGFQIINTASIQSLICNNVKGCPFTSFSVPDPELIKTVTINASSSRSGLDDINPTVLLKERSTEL

For O=C([O-])c1cccc(Cc2cc(Cl)ccc2OCc2ccc(Cl)cc2F)n1.[Na+], the Ki [1] was 0.00794 µM, the IC50 [2] was > 10 µM and the Kp at 1 h [3] was 0.37. For the same molecule, the concentration at 12 h [4] was 56 nM, the concentration at 1 h [5] was 1800 nM and the IC50 [6] was > 10 µM. The Kp at 12 h [7] was 0.24, the Kp at 1 hr [8] was 0.34 and the logD [9] was 2.1. The Kp at 12 h [10] was 0.28, the solubility at 0.5 h [11] was 358 µg/mL and the Kp at 1 h [12] was 0.41. The Activity [13] was “Active”, the concentration at 1 h [14] was 144 nM and the concentration at 1 h [15] was 2300 nM. The concentration at 1 h [16] was 175 nM, the ED50 [17] was 2.6 mg/kg and the IC50 [18] was ≥ 100 µM. For the same molecule, the IC50 [19] was > 31.6 µM, the concentration at 12 h [20] was 199 nM and the clearance [21] was 2.1 mL/min/g. For the same molecule, the half-life [22] was 1.1 h and the IC50 [23] was > 100 µM.
